# T1: Psp2,6ST(15–501)-His6 (Photobacterium sp. JT-ISH-224, UniProt A8QYL1, A366G)
# T1 sequence (A8QYL1 15-501 A366G): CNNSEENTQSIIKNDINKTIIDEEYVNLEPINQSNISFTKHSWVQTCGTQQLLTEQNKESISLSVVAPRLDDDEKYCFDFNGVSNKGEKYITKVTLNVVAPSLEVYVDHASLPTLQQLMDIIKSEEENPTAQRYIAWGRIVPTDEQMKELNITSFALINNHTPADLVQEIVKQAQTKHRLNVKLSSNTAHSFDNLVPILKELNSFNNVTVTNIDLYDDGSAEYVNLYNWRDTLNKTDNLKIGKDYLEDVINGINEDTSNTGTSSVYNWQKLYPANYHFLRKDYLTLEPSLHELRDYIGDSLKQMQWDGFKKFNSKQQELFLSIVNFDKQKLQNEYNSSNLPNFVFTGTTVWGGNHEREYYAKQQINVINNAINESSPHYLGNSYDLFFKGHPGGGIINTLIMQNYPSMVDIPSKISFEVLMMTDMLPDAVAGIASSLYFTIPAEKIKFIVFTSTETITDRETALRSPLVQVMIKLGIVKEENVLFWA
# T2: His6-Pd2,6ST(16–497) (Photobacterium damselae, UniProt O66375)
# T2 sequence (O66375 16-497): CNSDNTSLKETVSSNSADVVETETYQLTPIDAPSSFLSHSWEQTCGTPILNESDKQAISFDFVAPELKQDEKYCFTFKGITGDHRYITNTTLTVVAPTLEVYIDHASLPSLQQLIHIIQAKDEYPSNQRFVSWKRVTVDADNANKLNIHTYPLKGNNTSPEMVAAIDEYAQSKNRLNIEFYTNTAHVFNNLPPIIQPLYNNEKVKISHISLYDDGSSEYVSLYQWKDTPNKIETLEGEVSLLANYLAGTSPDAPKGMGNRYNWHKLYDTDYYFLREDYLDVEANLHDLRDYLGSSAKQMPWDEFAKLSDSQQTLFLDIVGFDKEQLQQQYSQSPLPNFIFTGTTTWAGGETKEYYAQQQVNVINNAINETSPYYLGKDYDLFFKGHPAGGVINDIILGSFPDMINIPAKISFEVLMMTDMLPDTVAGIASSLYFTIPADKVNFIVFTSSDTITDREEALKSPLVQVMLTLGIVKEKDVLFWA
# How the values were obtained:
# Psp2,6ST(15–501)-His6 = molecular target: T1, Psp2,6ST(15–501)-His6; test: sialyltransfer, HPLC with fluorescence detection, Michaelis-Menten fit; format: biochemical; settings: 20 °C, labelled compound
# His6-Pd2,6ST(16–497) = molecular target: T2, His6-Pd2,6ST(16–497); test: donor hydrolysis, capillary electrophoresis, Michaelis-Menten fit; format: biochemical; settings: donor hydrolysis (water as acceptor); pH 8.0; 37 °C
# Outline: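 Recombinant enzyme (6 μM) was incubated with CMP-Neu5Ac (10, 20, 40, 60, 80 and 100 mM) in 200 mM Tris-HCl pH 8.0 for 20 min, with no acceptor, in duplicate. Reactions were stopped with ethanol and centrifuged. Supernatants were run by capillary electrophoresis in 25 mM sodium tetraborate pH 9.4, with PDA detection at 200 and 254 nm. Kinetic parameters came from a Michaelis-Menten fit of the duplicate means.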
# [1] = substrate: CC(=O)N[C@H]1[C@H]([C@H](O)[C@H](O)CO)O[C@](OP(=O)(O)OC[C@H]2O[C@@H](n3ccc(N)nc3=O)[C@H](O)[C@@H]2O)(C(=O)O)C[C@@H]1O; test: donor hydrolysis, capillary electrophoresis, Michaelis-Menten fit; format: biochemical, Photobacterium sp. JT-ISH-224; settings: donor hydrolysis (water as acceptor), pH 8.0, 20 °C
# [2] = substrate: CC(=O)N[C@H]1[C@H]([C@H](O)[C@H](O)CO)O[C@](OP(=O)(O)OC[C@H]2O[C@@H](n3ccc(N)nc3=O)[C@H](O)[C@@H]2O)(C(=O)O)C[C@@H]1O; test: sialyltransfer, HPLC with fluorescence detection, Michaelis-Menten fit; format: biochemical, Photobacterium sp. JT-ISH-224; settings: LacβMU 1.0 mM as acceptor, pH 8.0, 20 °C
# [3] = substrate: Cc1cc(=O)oc2cc(O[C@@H]3O[C@H](CO)[C@@H](O[C@@H]4O[C@H](CO)[C@H](O)[C@H](O)[C@H]4O)[C@H](O)[C@H]3O)ccc12; test: as above; format: biochemical, Photobacterium sp. JT-ISH-224; settings: CMP-Neu5Ac 1.0 mM, pH 8.0, 20 °C
molecule,measurement,setting,value
CC(=O)N[C@H]1[C@@H](OC[C@H](N)C(=O)O)O[C@H](CO)[C@H](O)[C@@H]1O [GalNAcαSer],Km,"Psp2,6ST(15–501)-His6; CMP-Neu5Ac 2.0 mM, pH 8.0",1.7 ± 0.7 mM
CC(=O)N[C@H]1[C@H]([C@H](O)[C@H](O)CO)O[C@](OP(=O)(O)OC[C@H]2O[C@@H](n3ccc(N)nc3=O)[C@H](O)[C@@H]2O)(C(=O)O)C[C@@H]1O [CMP-Neu5Ac],Km (mM),"His6-Pd2,6ST(16–497)",(1.8±0.4)×10 mM
GalNAcα2AA,Km,"Psp2,6ST(15–501)-His6; CMP-Neu5Ac 4.0 mM, pH 5.0",5.5 ± 1 mM
CC(=O)N[C@H]1[C@@H](O[C@H](C)[C@H](N)C(=O)O)O[C@H](CO)[C@H](O)[C@@H]1O [GalNAcαThr],Km,"Psp2,6ST(15–501)-His6; CMP-Neu5Ac 4.0 mM, pH 8.0",7.2 ± 3 mM
"Psp2,6ST(15–501)-His6 (Photobacterium sp. JT-ISH-224) (protein) CNNSEENTQSIIKNDINKTIIDEEYVNLEPINQSNISFTKHSWVQTCGTQQLLTEQNKESISLSVVAPRLDDDEKYCFDFNGVSNKGEKYITKVTLNVVAPSLEVYVDHASLPTLQQLMDIIKSEEENPTAQRYIAWGRIVPTDEQMKELNITSFALINNHTPADLVQEIVKQAQTKHRLNVKLSSNTAHSFDNLVPILKELNSFNNVTVTNIDLYDDGSAEYVNLYNWRDTLNKTDNLKIGKDYLEDVINGINEDTSNTGTSSVYNWQKLYPANYHFLRKDYLTLEPSLHELRDYIGDSLKQMQWDGFKKFNSKQQELFLSIVNFDKQKLQNEYNSSNLPNFVFTGTTVWAGNHEREYYAKQQINVINNAINESSPHYLGNSYDLFFKGHPGGGIINTLIMQNYPSMVDIPSKISFEVLMMTDMLPDAVAGIASSLYFTIPAEKIKFIVFTSTETITDRETALRSPLVQVMIKLGIVKEENVLFWA",kcat,[1],4.83 ± 0.5 s⁻¹
same,kcat/Km,[1],283 M⁻¹ s⁻¹
"Psp2,6ST(15–501)-His6 (Photobacterium sp. JT-ISH-224; A366G) (protein) CNNSEENTQSIIKNDINKTIIDEEYVNLEPINQSNISFTKHSWVQTCGTQQLLTEQNKESISLSVVAPRLDDDEKYCFDFNGVSNKGEKYITKVTLNVVAPSLEVYVDHASLPTLQQLMDIIKSEEENPTAQRYIAWGRIVPTDEQMKELNITSFALINNHTPADLVQEIVKQAQTKHRLNVKLSSNTAHSFDNLVPILKELNSFNNVTVTNIDLYDDGSAEYVNLYNWRDTLNKTDNLKIGKDYLEDVINGINEDTSNTGTSSVYNWQKLYPANYHFLRKDYLTLEPSLHELRDYIGDSLKQMQWDGFKKFNSKQQELFLSIVNFDKQKLQNEYNSSNLPNFVFTGTTVWGGNHEREYYAKQQINVINNAINESSPHYLGNSYDLFFKGHPGGGIINTLIMQNYPSMVDIPSKISFEVLMMTDMLPDAVAGIASSLYFTIPAEKIKFIVFTSTETITDRETALRSPLVQVMIKLGIVKEENVLFWA",Km,[2],(6.3±0.5)×10^−1 mM
same,kcat,[2],2.17 ± 0.167 s⁻¹
same,kcat/Km,[2],3500 M⁻¹ s⁻¹
same,Km,[3],(4.1±0.4)×10^−1 mM
same,kcat,[3],1.67 ± 0.167 s⁻¹
same,kcat/Km,[3],4000 M⁻¹ s⁻¹

# Reference: PMC9416874 (Carbohydrate research, 2014)
